≈ marks a conversion by molar mass, not a printed value. Calls of active or inactive are those of the source. The calls are words filed in the database; no cut-off is given here.
What was measured:
[1] = Equilibrium solubility in phosphate buffer in presence of 10% Labrasol at pH 7.4; assay type: physicochemical; settings: phosphate buffer with 10% Labrasol
[2] = molecular target: T1, Hepatocyte growth factor receptor (Homo sapiens, UniProt P08581); experiment: Inhibition of phosphorylated MET in human MKN45 cells assessed as reduction in pMET Y1230/1234/1235 level incubated for 1 hr by ELISA; assay type: cell-based
Summary of the method: (§1)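 MKN-45 is a MET-amplified human gastric tumour cell line.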

[3] = molecular target: Hepatocyte growth factor receptor (Homo sapiens, UniProt P08581, M1250T); experiment: Inhibition of phosphorylated MET M1250T mutant (unknown origin) pre-incubated for 30 mins before biotinylated poly(glutamate-alanine-tyrosine) peptide addition and measured after 5 mins by HTRF assay
Chain of Hepatocyte growth factor receptor (Homo sapiens, UniProt P08581, M1250T) (P08581 25-1390 M1250T limits assumed): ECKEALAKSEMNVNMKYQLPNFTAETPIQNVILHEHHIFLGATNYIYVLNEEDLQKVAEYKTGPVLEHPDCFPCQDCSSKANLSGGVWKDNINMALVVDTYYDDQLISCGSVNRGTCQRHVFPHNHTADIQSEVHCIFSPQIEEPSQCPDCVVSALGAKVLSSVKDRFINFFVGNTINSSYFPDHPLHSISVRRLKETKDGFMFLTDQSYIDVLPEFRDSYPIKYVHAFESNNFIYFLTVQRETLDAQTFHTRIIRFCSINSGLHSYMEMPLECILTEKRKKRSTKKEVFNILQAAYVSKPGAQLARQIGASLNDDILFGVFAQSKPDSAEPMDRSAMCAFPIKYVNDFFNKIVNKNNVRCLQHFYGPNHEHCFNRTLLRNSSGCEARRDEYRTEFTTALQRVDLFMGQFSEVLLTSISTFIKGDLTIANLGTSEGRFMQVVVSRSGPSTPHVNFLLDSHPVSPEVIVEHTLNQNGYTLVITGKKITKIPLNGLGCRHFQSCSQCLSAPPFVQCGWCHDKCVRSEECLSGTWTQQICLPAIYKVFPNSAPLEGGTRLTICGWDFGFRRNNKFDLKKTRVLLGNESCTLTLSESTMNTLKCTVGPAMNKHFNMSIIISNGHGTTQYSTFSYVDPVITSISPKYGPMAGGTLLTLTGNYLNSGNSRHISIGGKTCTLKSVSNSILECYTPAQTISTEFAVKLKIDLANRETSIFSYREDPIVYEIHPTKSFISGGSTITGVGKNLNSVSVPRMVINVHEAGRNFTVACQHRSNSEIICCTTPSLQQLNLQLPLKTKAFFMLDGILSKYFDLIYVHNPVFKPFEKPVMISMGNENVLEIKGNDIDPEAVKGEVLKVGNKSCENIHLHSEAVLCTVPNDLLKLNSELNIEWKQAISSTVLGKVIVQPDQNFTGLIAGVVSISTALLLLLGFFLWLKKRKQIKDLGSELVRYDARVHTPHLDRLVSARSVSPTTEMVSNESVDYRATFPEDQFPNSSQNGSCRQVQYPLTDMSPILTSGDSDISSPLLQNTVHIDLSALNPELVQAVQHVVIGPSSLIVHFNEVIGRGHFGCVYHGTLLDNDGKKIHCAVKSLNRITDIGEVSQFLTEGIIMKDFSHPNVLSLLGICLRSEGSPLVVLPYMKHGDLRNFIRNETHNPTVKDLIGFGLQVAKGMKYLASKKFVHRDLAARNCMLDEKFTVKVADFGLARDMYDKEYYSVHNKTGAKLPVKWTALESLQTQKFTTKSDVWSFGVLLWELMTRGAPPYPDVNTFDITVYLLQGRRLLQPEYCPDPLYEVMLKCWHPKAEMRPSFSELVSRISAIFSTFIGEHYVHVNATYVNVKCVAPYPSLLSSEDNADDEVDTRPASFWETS

[4] = molecular target: Hepatocyte growth factor receptor (Homo sapiens, UniProt P08581, Y1230H); experiment: Inhibition of phosphorylated MET Y1230H mutant (unknown origin) pre-incubated for 30 mins before biotinylated poly(glutamate-alanine-tyrosine) peptide addition and measured after 5 mins by HTRF assay
Chain of Hepatocyte growth factor receptor (Homo sapiens, UniProt P08581, Y1230H) (P08581 25-1390 Y1230H limits assumed): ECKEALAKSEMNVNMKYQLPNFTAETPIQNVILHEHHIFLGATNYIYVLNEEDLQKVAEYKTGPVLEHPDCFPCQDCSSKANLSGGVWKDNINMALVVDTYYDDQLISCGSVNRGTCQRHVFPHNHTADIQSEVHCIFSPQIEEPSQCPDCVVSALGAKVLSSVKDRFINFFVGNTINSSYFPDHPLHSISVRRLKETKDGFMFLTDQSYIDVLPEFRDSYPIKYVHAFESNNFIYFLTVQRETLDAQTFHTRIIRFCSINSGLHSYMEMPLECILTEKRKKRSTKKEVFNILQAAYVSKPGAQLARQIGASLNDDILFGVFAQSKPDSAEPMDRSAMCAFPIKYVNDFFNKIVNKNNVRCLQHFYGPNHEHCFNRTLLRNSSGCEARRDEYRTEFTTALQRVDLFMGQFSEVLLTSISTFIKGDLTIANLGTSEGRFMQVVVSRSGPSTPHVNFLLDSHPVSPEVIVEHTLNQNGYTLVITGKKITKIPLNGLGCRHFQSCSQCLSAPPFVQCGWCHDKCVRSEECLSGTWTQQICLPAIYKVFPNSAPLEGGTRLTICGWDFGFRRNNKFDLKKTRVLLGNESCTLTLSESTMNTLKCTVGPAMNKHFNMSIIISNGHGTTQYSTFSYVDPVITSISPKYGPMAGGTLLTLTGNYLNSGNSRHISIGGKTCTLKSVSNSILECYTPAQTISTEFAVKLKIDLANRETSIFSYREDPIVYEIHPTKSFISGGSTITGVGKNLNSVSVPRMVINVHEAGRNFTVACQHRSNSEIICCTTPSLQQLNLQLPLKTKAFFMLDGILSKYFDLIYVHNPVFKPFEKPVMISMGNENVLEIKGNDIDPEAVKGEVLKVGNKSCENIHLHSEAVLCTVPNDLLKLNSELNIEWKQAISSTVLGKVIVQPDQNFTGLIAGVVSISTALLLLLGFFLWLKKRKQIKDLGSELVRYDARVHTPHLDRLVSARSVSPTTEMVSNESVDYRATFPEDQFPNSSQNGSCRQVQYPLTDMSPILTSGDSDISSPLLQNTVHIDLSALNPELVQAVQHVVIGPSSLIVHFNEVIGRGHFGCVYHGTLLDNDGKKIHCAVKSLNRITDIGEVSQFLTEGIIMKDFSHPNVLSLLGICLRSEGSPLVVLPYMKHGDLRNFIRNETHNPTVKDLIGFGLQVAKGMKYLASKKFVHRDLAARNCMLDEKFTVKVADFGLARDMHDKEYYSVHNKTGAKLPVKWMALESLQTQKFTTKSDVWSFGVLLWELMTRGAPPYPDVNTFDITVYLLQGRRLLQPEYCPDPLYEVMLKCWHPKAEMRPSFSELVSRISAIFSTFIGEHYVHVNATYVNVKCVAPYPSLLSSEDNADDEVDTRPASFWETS

[5] = molecular target: T1, Hepatocyte growth factor receptor; experiment: Inhibition of wild type phosphorylated MET (unknown origin) pre-incubated for 30 mins before biotinylated poly(glutamate-alanine-tyrosine) peptide addition and measured after 5 mins by HTRF assay
[6] = Lipophilicity, log D of the compound by HPLC method; assay type: physicochemical
[7] = molecular target: Hepatocyte growth factor receptor (Homo sapiens, UniProt P08581, L1195V); experiment: Inhibition of phosphorylated MET L1195V mutant (unknown origin) pre-incubated for 30 mins before biotinylated poly(glutamate-alanine-tyrosine) peptide addition and measured after 5 mins by HTRF assay
Chain of Hepatocyte growth factor receptor (Homo sapiens, UniProt P08581, L1195V) (P08581 25-1390 L1195V limits assumed): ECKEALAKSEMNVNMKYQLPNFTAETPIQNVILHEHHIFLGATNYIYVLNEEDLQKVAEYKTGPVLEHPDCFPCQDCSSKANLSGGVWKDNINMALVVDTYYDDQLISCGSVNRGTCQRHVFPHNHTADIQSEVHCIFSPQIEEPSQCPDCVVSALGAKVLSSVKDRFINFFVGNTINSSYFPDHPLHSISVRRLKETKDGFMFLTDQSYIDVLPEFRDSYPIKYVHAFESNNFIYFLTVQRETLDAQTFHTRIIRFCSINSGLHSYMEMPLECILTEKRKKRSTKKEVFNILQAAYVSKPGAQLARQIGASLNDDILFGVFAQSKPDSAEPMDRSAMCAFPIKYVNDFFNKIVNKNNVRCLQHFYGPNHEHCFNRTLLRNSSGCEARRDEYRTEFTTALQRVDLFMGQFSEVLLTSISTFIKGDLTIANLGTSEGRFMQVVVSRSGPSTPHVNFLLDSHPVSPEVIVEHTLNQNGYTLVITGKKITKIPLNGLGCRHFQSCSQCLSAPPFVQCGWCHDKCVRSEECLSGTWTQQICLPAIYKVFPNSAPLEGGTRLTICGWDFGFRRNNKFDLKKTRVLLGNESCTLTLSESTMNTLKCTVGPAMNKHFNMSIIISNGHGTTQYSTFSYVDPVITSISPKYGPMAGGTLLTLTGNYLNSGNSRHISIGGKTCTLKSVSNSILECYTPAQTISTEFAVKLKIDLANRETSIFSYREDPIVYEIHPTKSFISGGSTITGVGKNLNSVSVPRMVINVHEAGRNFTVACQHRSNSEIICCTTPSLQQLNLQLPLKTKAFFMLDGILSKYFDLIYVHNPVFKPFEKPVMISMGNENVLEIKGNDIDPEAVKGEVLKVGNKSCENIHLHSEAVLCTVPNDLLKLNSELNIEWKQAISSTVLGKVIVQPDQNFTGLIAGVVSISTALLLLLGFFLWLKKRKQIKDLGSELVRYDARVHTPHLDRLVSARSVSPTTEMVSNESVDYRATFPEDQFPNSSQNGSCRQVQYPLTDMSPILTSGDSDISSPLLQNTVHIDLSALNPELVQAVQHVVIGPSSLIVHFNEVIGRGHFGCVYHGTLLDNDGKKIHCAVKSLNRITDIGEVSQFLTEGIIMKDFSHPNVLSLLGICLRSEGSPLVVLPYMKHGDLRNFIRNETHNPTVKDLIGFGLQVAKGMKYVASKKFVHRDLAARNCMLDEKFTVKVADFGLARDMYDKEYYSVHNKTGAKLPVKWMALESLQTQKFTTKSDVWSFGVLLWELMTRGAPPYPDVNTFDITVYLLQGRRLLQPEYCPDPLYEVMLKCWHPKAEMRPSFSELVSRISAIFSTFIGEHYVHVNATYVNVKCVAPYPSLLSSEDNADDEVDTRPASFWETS

[8] = Equilibrium solubility in phosphate buffer in absence of 10% Labrasol at pH 7.4; assay type: physicochemical
MKN-45 = experiment: Antiproliferative activity against human MKN45 cells assessed as reduction in [14C]-thymidine incorporation incubated for 96 hrs by beta counting method; assay type: functional, cell-based; settings: for IC50: MKN-45, 96 h; summary of the method: as §1
Cytochrome P450 3A4 [9] = molecular target: T2, Cytochrome P450 3A4 (Homo sapiens, UniProt P08684); experiment: Inhibition of human recombinant CYP3A4 co-expressed with human P450 reductase and human b5 reductase assessed as reduction in 7-Hydroxyquinoline production using 7-benzyloxyquinoline as substrate and NADPH incubated for 15 mins by fluorimetry; assay type: ADME
T2 sequence (P08684 whole entry): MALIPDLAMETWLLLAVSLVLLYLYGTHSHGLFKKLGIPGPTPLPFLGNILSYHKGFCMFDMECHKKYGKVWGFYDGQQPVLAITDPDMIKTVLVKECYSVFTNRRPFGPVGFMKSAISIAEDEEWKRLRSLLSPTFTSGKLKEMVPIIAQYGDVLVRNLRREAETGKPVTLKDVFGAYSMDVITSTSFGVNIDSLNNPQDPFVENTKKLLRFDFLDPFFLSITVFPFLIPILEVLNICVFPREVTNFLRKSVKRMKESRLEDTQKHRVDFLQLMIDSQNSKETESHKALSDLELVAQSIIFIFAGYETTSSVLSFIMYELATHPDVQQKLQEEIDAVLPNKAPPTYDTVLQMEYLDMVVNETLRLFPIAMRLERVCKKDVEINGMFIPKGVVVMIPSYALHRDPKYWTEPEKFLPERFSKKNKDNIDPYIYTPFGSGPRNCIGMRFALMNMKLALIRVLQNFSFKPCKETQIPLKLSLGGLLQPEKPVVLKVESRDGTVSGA

[10] = Drug metabolism in human hepatic microsomes at 5 uM incubated for 20 mins in presence of NADPH by liquid chromatography-tandem mass spectrometry; assay type: ADME, Microsome; settings: liver microsomes, read-out: Drug metabolism
[11] = Apparent permeability from apical to basolateral side in human Caco2/TC7 cells at 20 uM by liquid chromatography-tandem mass spectrometry; settings: Caco-2
Cytochrome P450 3A4 [12] = molecular target: T2, Cytochrome P450 3A4; experiment: Mechanism based time dependent inhibition of human recombinant CYP3A4 co-expressed with human P450 reductase and human b5 reductase assessed as reduction in 7-Hydroxyquinoline production using 7-benzyloxyquinoline as substrate and NADPH measured every 3 mins for 15 mins by fluorimetry; assay type: ADME; settings: recombinant enzyme, 0.25 h
[13] = molecular target: Cyclin-dependent kinase 9 (Homo sapiens, UniProt P50750); experiment: Inhibition of CDK9 (unknown origin)
Chain of Cyclin-dependent kinase 9 (P50750 whole entry): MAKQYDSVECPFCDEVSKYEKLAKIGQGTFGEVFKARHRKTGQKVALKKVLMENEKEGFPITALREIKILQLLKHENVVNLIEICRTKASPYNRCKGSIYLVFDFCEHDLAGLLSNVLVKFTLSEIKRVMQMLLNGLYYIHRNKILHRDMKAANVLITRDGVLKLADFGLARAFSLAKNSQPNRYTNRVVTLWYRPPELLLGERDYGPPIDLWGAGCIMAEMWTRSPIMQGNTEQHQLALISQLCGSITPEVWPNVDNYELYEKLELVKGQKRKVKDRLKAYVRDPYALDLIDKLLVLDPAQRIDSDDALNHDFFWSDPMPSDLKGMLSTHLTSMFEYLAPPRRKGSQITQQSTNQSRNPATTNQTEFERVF

[14] = Genotoxicity in Salmonella typhimurium by Ames test; assay type: toxicity; settings: salmonella enterica subsp. enterica serovar typhimurium
Tubulin = experiment: Binding affinity to tubulin (unknown origin); assay type: protein-complex assay, Homo sapiens
[15] = Oral bioavailability in mouse; assay type: ADME, organism-based; settings: in vivo
[16] = molecular target: T1, Hepatocyte growth factor receptor; experiment: Binding affinity to MET (unknown origin) by isothermal titration calorimetry

| SMILES | solubility thermodynamic [1] | IC50 [2] | IC50 [3] | IC50 [4] | IC50 [5] | logD [6] | IC50 [7] | solubility thermodynamic [8] | IC50 (MKN-45) | IC50 (Cytochrome P450 3A4 [9]) | metabolised at 20 min, 5 µM [10] | Papp A→B at 20 µM [11] | INH (Cytochrome P450 3A4 [12]) | inhibition [2] | IC50 [13] | Activity [14] | IC50 (Tubulin) | inhibition (MKN-45) | bioavailability [15] | Kd [16] |
| --- | --- | --- | --- | --- | --- | --- | --- | --- | --- | --- | --- | --- | --- | --- | --- | --- | --- | --- | --- | --- |
| CCN(CC)CCNC(=O)Nc1nc2ccc(Sc3nnc4ccc(-c5ccc(F)cc5)nn34)cc2s1 | 1000 µM | 10 nM | 71 nM | 864 nM | 3 nM | 4.15 | 148 nM | < 1 µM | 33 nM | – | – | – | – | – | – | – | – | – | – | – |
| O=C(NCCN1CCOCC1)Nc1nc2ccc(Sc3nnc4ccc(NC5CCOCC5)nn34)cc2s1 | – | – | – | 217 nM | 1 nM | – | – | 89 µM (≈ 49.5 µg/mL) | – | > 40000 nM | 39% | 0.2 ×10⁻⁶ cm/s | -14.2 %/min | – | – | – | – | – | – | – |
| O=C(Nc1nc2ccc(Sc3nnc4ccc(-c5ccc(F)cc5)nn34)cc2s1)OCCN1CCOCC1 | 245 µM | 25 nM | – | > 10000 nM | 45 nM | 4.1 | 6520 nM | 8 µM (≈ 4.41 µg/mL) | 95 nM | – | – | – | – | – | – | – | – | – | – | – |
| COC(=O)Nc1nc2cc(Sc3nnc4ccc(-c5ccc(F)cc5)nn34)ccc2[nH]1 | – | – | – | – | 10 nM | 3.8 | – | – | – | – | – | – | – | Active | > 10000 nM | Toxic | 2000 nM | Active | – | – |
| CCN1CCC(CCNC(=O)Nc2nc3ccc(Sc4nnc5ccc(-c6cccs6)nn45)cc3s2)CC1 | – | 29 nM | – | 23 nM | 2 nM | 3.9 | – | < 2 µM | 2.7 nM | – | – | – | – | – | – | – | – | – | – | – |
| CCNc1nc2ccc(Sc3nnc4ccc(-c5ccc(F)cc5)nn34)cc2s1 | – | 15 nM | 417 nM | > 10000 nM | 15 nM | > 4.6 | > 10000 nM | < 2.5 µM | 42 nM | – | – | – | – | – | – | – | – | – | – | – |
| COC(=O)Nc1nc2ccc(Sc3nnc4ccc(-c5ccc(F)cc5)nn34)cc2s1 | 15 µM | 22 nM | – | > 10000 nM | 16 nM | > 4.6 | > 10000 nM | < 1 µM | 91 nM | – | – | – | – | – | – | Non-Toxic | > 25000 nM | – | – | – |
| O=C(NCCN1CCOCC1)Nc1nc2ccc(Sc3nnc4ccc(NC5CCCCC5)nn34)cc2s1 | – | – | – | 139 nM | 1 nM | – | – | < 2 µM | – | 2900 nM | 38% | – | -9.1 %/min | – | – | – | – | – | – | – |
| O=C(NCCN1CCOCC1)Nc1nc2ccc(Sc3nnc4ccc(OC5CCCC5)nn34)cc2s1 | – | – | – | 216 nM | 6 nM | – | – | < 2 µM | – | 31000 nM | 29% | 2.6 ×10⁻⁶ cm/s | -5.5 %/min | – | – | – | – | – | 12% | – |
| O=C(NCCN1CCOCC1)Nc1nc2ccc(Sc3nnc4ccc(Oc5ccccc5)nn34)cc2s1 | – | – | – | 174 nM | 2 nM | – | – | < 2 µM | – | 7900 nM | 32% | 0.8 ×10⁻⁶ cm/s | -12.8 %/min | – | – | – | – | – | – | – |
| COCCNC(=O)Nc1nc2cc(OS(=O)(=O)c3c(F)cccc3F)ccc2[nH]1 | – | – | – | – | 5 nM | – | – | – | – | – | – | – | – | – | 6 nM | – | – | – | – | – |
| O=C(CC1CC1)Nc1nc2ccc(Sc3nnc4ccc(-c5ccc(F)cc5)nn34)cc2s1 | – | 13 nM | 128 nM | > 10000 nM | 4 nM | > 4.6 | > 10000 nM | < 2 µM | 22 nM | – | – | – | – | – | – | – | – | – | – | – |
| O=C(NCCN1CCOCC1)Nc1nc2ccc(Sc3nnc4ccc(-c5cccc(F)c5)nn34)cc2s1 | 1170 µM | – | – | 140 nM | 10 nM | – | – | 32 µM (≈ 17.6 µg/mL) | – | 1800 nM | 24% | 0.4 ×10⁻⁶ cm/s | -8.2 %/min | – | – | – | – | – | – | 8.7 nM |
| Nc1nc2ccc(Sc3nnc4ccc(-c5ccc(F)cc5)nn34)cc2s1 | 44 µM | 43 nM | 245 nM | > 10000 nM | 10 nM | > 4.6 | 9000 nM | – | 81 nM | – | – | – | – | – | – | – | – | – | – | – |
| CCOc1ccc2nnc(Sc3ccc4nc(NC(=O)NCCN5CCOCC5)sc4c3)n2n1 | 460 µM | – | – | 643 nM | 3 nM | – | – | 5 µM (≈ 2.5 µg/mL) | – | 4000 nM | 51% | – | -13.1 %/min | – | – | – | – | – | – | – |
| O=C(NCCN1CCOCC1)Nc1nc2ccc(Sc3nnc4ccc(OC5CCCCC5)nn34)cc2s1 | 500 µM | – | – | 252 nM | 2 nM | – | – | < 2 µM | – | 2700 nM | 23% | 9.8 ×10⁻⁶ cm/s | -4.6 %/min | – | – | – | – | – | 17% | 0.6 nM |
| Fc1ccc(-c2ccc3nnc(Sc4ccc5nc(NCCN6CCOCC6)sc5c4)n3n2)cc1 | 543 µM | 13 nM | 455 nM | > 10000 nM | 20 nM | 4.1 | 835 nM | < 1 µM | 45 nM | – | – | – | – | – | – | – | – | – | – | – |
| O=C(CCCN1CCOCC1)Nc1nc2ccc(Sc3nnc4ccc(-c5ccc(F)cc5)nn34)cc2s1 | 96 µM | 2 nM | 93 nM | 1170 nM | 6 nM | 4.3 | 318 nM | – | 12 nM | – | – | – | – | – | – | – | – | – | – | – |
| O=C(Nc1nc2ccc(Sc3nnc4ccc(-c5ccc(F)cc5)nn34)cc2s1)C1CC1 | 64 µM | 4 nM | 13 nM | 883 nM | 3 nM | 4.7 | 61 nM | < 1 µM | 7 nM | – | – | – | – | – | – | – | – | – | – | – |
| O=C(NCCN1CCOCC1)Nc1nc2ccc(Sc3nnc4ccc(OC5CCCCCC5)nn34)cc2s1 | – | – | – | 407 nM | 15 nM | – | – | < 2 µM | – | 14000 nM | 36% | 2 ×10⁻⁶ cm/s | -11.6 %/min | – | – | – | – | – | – | – |
| CCCCOc1ccc2nnc(Sc3ccc4nc(NC(=O)NCCN5CCOCC5)sc4c3)n2n1 | – | – | – | 140 nM | 5 nM | – | – | < 2 µM | – | 8700 nM | 23% | 0.7 ×10⁻⁶ cm/s | -11.3 %/min | – | – | – | – | – | – | – |
| O=C(NCCN1CCOCC1)Nc1nc2ccc(Sc3nnc4cccnn34)cc2s1 | 1070 µM | – | – | 4800 nM | 29 nM | – | – | 70 µM (≈ 32 µg/mL) | – | 34000 nM | 11% | – | -2.3 %/min | – | – | – | – | – | – | 12 nM |
| O=C(NCCN1CCOCC1)Nc1nc2ccc(Sc3nnc4ccc(Oc5cccc(F)c5)nn34)cc2s1 | – | – | – | 56 nM | 3 nM | – | – | < 2 µM | – | 2000 nM | 16% | 0.8 ×10⁻⁶ cm/s | -12.2 %/min | – | – | – | – | – | – | – |
| O=C(NCCN1CCOCC1)Nc1nc2ccc(Sc3nnc4ccc(NC5CC5)nn34)cc2s1 | – | – | – | 274 nM | 1 nM | – | – | < 2 µM | – | 200 nM | 26% | – | -3.8 %/min | – | – | – | – | – | – | – |
| COC(=O)Nc1nc2cc(OS(=O)(=O)c3c(Cl)cccc3Cl)ccc2[nH]1 | – | – | – | – | 23 nM | – | – | – | – | – | – | – | – | – | 1200 nM | – | 2700 nM | – | – | – |
